TRPC4 inh = inhibitors of mouse TRPC4 channel. B-score at 10 µM. HEK293 TRPC4beta/mu-opioid, DAMGO-evoked Fluo4 calcium flux; active compounds read low. 0.39% of 300,000 active. Q9QUQ5;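 active = B-score over 3 SD under the library average, no early fluorescence shift, positive overall ratio signal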
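Assay system: TRPC4beta/mu-opioid receptor HEK293 cell line; compound dosing: single concentration per test compound; detection: Fluo4 Ca2+ flux fluorescence; evaluation: per-well B score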
TRPC6 activator = activators of mouse TRPC6 channel; Q61143; B-score at 10 µM; HEK293-TRPC6 membrane potential dye fluorescence; active compounds read high; 0.13% of 310,000 active; AID 2550;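 active = B-score of the integrated fluorescence ratio above library mean plus 3 SD, and starting fluorescence ratio within library mean plus 5 SD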;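 also: higher score means more depolarization so channel activation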
Target sequence (Q61143 whole entry, looked up): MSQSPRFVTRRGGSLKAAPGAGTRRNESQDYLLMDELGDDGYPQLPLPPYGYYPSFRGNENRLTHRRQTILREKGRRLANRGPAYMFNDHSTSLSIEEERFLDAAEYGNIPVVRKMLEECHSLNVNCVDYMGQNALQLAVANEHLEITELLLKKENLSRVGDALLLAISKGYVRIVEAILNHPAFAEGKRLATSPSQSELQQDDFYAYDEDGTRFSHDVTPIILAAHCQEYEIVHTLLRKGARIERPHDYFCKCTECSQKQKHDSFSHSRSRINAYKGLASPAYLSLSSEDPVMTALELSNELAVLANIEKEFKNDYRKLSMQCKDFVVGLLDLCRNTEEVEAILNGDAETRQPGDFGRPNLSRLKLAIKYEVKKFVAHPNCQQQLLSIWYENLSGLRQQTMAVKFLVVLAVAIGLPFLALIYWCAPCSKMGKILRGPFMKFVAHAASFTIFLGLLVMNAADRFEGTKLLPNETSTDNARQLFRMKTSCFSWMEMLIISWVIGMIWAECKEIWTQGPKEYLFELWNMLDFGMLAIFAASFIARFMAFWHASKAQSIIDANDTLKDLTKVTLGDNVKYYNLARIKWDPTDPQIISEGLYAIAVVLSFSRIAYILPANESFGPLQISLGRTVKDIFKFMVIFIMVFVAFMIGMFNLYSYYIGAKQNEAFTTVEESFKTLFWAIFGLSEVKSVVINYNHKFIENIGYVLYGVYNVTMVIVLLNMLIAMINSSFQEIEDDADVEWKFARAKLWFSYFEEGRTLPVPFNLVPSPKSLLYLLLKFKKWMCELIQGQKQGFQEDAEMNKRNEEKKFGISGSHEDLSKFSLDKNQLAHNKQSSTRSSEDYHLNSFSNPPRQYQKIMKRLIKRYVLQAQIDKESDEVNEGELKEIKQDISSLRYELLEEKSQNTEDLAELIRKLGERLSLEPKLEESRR
TRPC4 PAM = allosteric potentiators of mouse TRPC4 channel; Q9QUQ5; HEK293 TRPC4beta/mu-opioid, DAMGO EC20, Fluo-4 Ca2+ flux; active compounds read high; B-score at 10 µM; 0.42% of 310,000 active; AID 2227;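 active = B-score of calcium response area above 5 SD of library B-scores, with initial fluorescence ratio within 5 SD of library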;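 also: B-score of integrated fluorescence ratio over time as area under calcium response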
TRPC6 inhibitor = mouse TRPC6 channel inhibition | HEK293-TRPC6, membrane potential dye, ACh-evoked depolarization; active compounds read low | B-score at 10 µM | 1.1% of 310,000 active | AID 2553;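 active = B-score under library mean minus 3 SD, initial fluorescence not abnormally high, positive integrated signal ratio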;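 also: B-score derived from integrated fluorescence ratio over the kinetic read; more negative B-score means stronger inhibition of depolarization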
TRPC4 act = TRPC4 (mouse) channel activation; AID 2237; HEK293 TRPC4beta/mu-opioid, Fluo4 calcium fluorescence; active compounds read high; B-score at 10 µM; 0.49% of 310,000 active; Q9QUQ5;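 active = B-score above 5 SD of library B-scores, and initial fluorescence ratio not above library mean plus 5 SD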;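 also: positive B-score marks a calcium rise read as TRPC4 activation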
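system = HEK293 cells stably co-expressing mouse TRPC4beta and mu-opioid receptor | schedule = Fluo4 dye loading 45 min at room temperature, 110 s recording | measure = B-scored integrated calcium fluorescence ratio | signal = Fluo4 calcium-sensitive dye fluorescence, kinetic, 1 Hz baseline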
Kir21 inh = Kir2.1 (mouse) channel inhibition. AID 1672. P35561. B-score at 10 µM. 0.85% of 310,000 active. HEK293-Kir2.1, FluxOR thallium flux fluorescence; active compounds read low;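 active = fluorescence ratio B-score at or below minus 3 SD of library scores, with starting-brightness B-score within 2 SD, cut at about -4.2 in these data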;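 also: channel flux triggered by added potassium and thallium sulfate stimulus; B-score of peak minus minimum fluorescence over baseline after thallium stimulus; more negative B-score means stronger Kir2.1 block with less thallium influx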
Numbers without * were called inactive; i = inactive; . = no result given. A selection: hits, their analogues and other compounds. The true share with any hit is near 2.9%.

SMILES	TRPC4 inh	TRPC6 activator	TRPC4 PAM	TRPC6 inhibitor	TRPC4 act	Kir21 inh
CCCCC(=O)N(c1ccc(C(=O)O)cc1)c1nc(-c2ccc(Cl)cc2)c(CC)s1	-6*	i	i	i	i	-1.1
Cc1ccc(-n2ncc(C#N)c2/N=C/N(C)C)cc1	i	i	i	i	i	1.5
Cc1ccccc1C(=O)NNC(=S)NC(=O)COc1ccccc1	i	i	i	i	177*	0.74
Cc1ccccc1CSc1nccn1-c1ccccc1	i	i	i	i	i	-4.4*
Cc1ccc(C2(O)CN(c3ccccc3C)C3=[N+]2CCS3)cc1 (configuration not stated)	i	i	i	i	106*	-0.2
Cc1ccc(CNC(=O)c2ccc(N3CCc4ccccc43)c([N+](=O)[O-])c2)cc1	i	i	i	i	i	-6.5*
c1ccc(CN2CCN(Cc3c[nH]c4ccccc34)CC2)cc1	-6*	i	i	i	i	-0.89
CC(=O)Nc1ccc(S(=O)(=O)Nc2nc3ccccc3nc2N2CCCCCC2)cc1	i	i	12*	i	i	1.1
CCc1nccn1C(=O)c1cnn2c(C(F)F)cc(-c3ccccc3)nc12	i	i	i	i	i	-0.74
O=C(O)C1Cc2ccccc2CN1C(=O)c1ccco1 (configuration not stated)	i	i	i	i	i	-0.68
O=S(=O)(c1ccccc1)N1CC=C(c2ccccc2)CC1	i	i	i	i	i	-0.15
CCCCOC(=O)c1ccc(NC(=S)NC(=O)c2ccco2)cc1	i	i	i	i	i	-1.2
O=C(NCCCN1CCc2ccccc2C1)Nc1ccc(Cl)cc1	.	i	i	i	i	-4.7*
Cc1ccc(C2CCN(C(=O)Nc3ccccc3)C2)cc1 (configuration not stated)	.	i	i	i	i	-0.95
O=C(/C=C/c1ccc(S(=O)(=O)N2CCOCC2)cc1)NC(=S)Nc1ccc(N2CCOCC2)cc1	i	i	12*	i	i	-0.09
Cc1ccc(NC(=S)NCc2ccccc2)cc1S(=O)(=O)N1CCCCC1	i	i	i	i	i	-2.7
Cc1onc(-c2c(F)cccc2Cl)c1C(=O)Nc1c(C)n(C)n(-c2ccccc2)c1=O	i	i	i	i	i	-0.2
Cc1ccc(S(=O)(=O)N2CCN(C(=O)c3ccc(Cl)nc3)CC2)cc1	i	i	i	i	i	1.3
Cn1cc(CNCC2CCCO2)c(-c2ccc(Oc3ccccc3)cc2)n1 (configuration not stated)	-7*	i	i	i	i	-1.3
Cc1nnc(SC/C=C/c2ccccc2)n(N)c1=O	i	i	i	i	i	-2.4
COCCN1C(=S)N[C@@H](c2cccc(F)c2)C(C(=O)OC)=C1C	i	i	i	i	i	-6.8*
Cc1nn(C(=O)c2cccc([N+](=O)[O-])c2)c(C)c1Sc1ccccc1	-6*	i	i	i	i	-4.3*
CC(C)n1c(SCC(=O)N2c3ccccc3Sc3ccccc32)nc2c1c(=O)n(C)c(=O)n2C	i	i	17*	i	i	0.93
CC(C)c1ccc2nc(N)sc2c1	i	i	i	i	i	1.5
Cc1cccc(C(=O)N2CCN(c3ccc([N+](=O)[O-])c(NCc4ccco4)c3)CC2)c1	i	i	i	i	i	-1.1
SMILES	TRPC4 inh	TRPC6 activator	TRPC4 PAM	TRPC6 inhibitor	TRPC4 act	Kir21 inh
O=[N+]([O-])c1ccc(O)c(C2=NNC(c3ccccc3F)C2)c1 (configuration not stated)	-6*	i	i	i	101*	-0.39
CCCCCCCNC(=O)C1(CC2CC(c3ccc(Cl)cc3)=NO2)CCN(C(=O)Cc2ccc(F)cc2)CC1 (configuration not stated)	i	i	i	i	i	-0.72
O/N=C/c1cccc[n+]1CCCCCC[n+]1ccccc1/C=N/O	i	i	i	i	i	-4.3
COc1ccc(OC)c(CNc2ncc(-c3cccc([N+](=O)[O-])c3)n2C)c1	i	i	i	i	i	1.9
Cc1ccc(/C=C2/NC(=O)N(c3ccccc3)C2=O)o1	i	i	i	i	i	1.2
C/C=C/c1ccc(OCC(O)CN(C)Cc2ccc(SC)cc2)c(OC)c1 (configuration not stated)	i	i	i	i	i	-11*
O=C(NCc1ccccn1)C1CCCN(Cc2cnn(-c3ccccc3)c2-n2cccc2)C1 (configuration not stated)	.	i	i	i	53*	-0.01
CCCN(CCC)CCNC(=O)CCC(=O)Nc1ccc2nc(N3CCN(C)CC3)cc(C)c2c1	i	i	i	i	87*	0.39
Cc1c(C(=O)NC(=S)Nc2ccccc2N2CCCC2)cccc1[N+](=O)[O-]	i	i	13*	i	i	0.09
CS(=O)(=O)N(CC(=O)N1CCc2ccccc2C1)c1cccc(F)c1	i	i	i	i	i	-4.2*
CCCCC(=O)NC(=S)Nc1cc(C(=O)O)ccc1OC	i	i	i	i	i	0.29
CCCOP(=O)(c1ccc(N(C)C)cc1)C(O)c1ccccc1OC (configuration not stated)	i	i	i	i	i	0.02
CCc1nc2ccc(C(=O)N(C)CC(=O)Nc3ccc(Cl)c(C(F)(F)F)c3)cc2nc1CC	i	i	i	i	i	0.21
C/C(=C\C(=O)c1ccccc1)NNc1nc2ccccc2s1	i	i	i	i	i	-2.1
Cc1nc(C(=O)Nc2cc(Cl)ccc2Cl)nn1-c1cc(OC(C)C)c(Cl)cc1Cl	i	i	i	i	i	-1.9
CCN(C(=O)c1cc2ccccc2o1)C12CC3CC(CC(C3)C1)C2	i	i	i	i	i	-0.87
NC(=O)C1=C[C@H](c2ccc(C(F)(F)F)cc2)C[C@H](OCc2ccc(CO)cc2)O1	i	i	i	i	i	-4.8*
N=c1c2c(-c3ccccc3)c(-c3ccccc3)n(Cc3ccccc3)c2ncn1CCO	i	i	i	i	i	-8.6*
CC1(C)C[C@@H]2C[C@@](C)(CN2C(=O)c2ccccc2)C1	i	i	i	i	i	0.61

Screening results: PubChem, Johns Hopkins Ion Channel Center
